Measurements taken from ChEMBL document CHEMBL1649322, “Oral treatment options for ambulatory patients with urinary tract infections caused by extended-spectrum-beta-lactamase-producing Escherichia coli” (2010).
Converted amounts (≈) assume the structure as drawn.

Legend:
[1] = test system: Escherichia coli; assay: Antimicrobial activity against xtended-spectrum-beta-lactamase-producing Escherichia coli obtained from urinary tract infection patient assessed as percent susceptible isolates by Etest; type: functional, Urine
Procedure, shortened: (§1)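 ESBL-producing E. coli isolates from urinary tract infections; ESBL expression confirmed by double-disk synergy test per 2007 CLSI guidelines. Verified isolates (n = 100) tested by Etest, alongside agar diffusion, for pivmecillinam, fosfomycin and ertapenem. Read-outs were MIC and susceptibility category (susceptible, reduced/intermediate, resistant), given as percent of isolates; mean MIC calculated for susceptible isolates.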

[2] = test system: Escherichia coli; assay: Antimicrobial activity against xtended-spectrum-beta-lactamase-producing Escherichia coli obtained from urinary tract infection patient by Etest; type: functional; conditions: Urine; procedure, shortened: as §1

| Molecule | Activity [1] [%] | MIC [2] [µg/mL] | Activity ([1]; Urine) [%] |
| --- | --- | --- | --- |
| C[C@@H](O)[C@H]1C(=O)N2C(C(=O)O)=C(S[C@@H]3CN[C@H](C(=O)Nc4cccc(C(=O)O)c4)C3)[C@H](C)[C@H]12 [ERTAPENEM] | 100 | 0.07 (≈ 0.147 µM) | – |
| O=C(O)c1cn(C2CC2)c2cc(N3CCNCC3)c(F)cc2c1=O [CIPROFLOXACIN] | 22 | – | – |
| GENTAMICIN | – | – | 78 |
| O=C1CN(/N=C/c2ccc([N+](=O)[O-])o2)C(=O)N1 [NITROFURANTOIN] | 94 | 17 (≈ 71.5 µM) | – |
| C[C@@H]1O[C@@H]1P(=O)(O)O [FOSFOMYCIN] | 97 | 1.38 (≈ 10 µM) | – |
| CC(C)(C)C(=O)OCOC(=O)[C@@H]1N2C(=O)[C@@H](/N=C/N3CCCCCC3)[C@H]2SC1(C)C [AMDINOCILLIN PIVOXIL] | 85 | 1.17 (≈ 2.66 µM) | – |
